Measurements reported in ChEMBL document CHEMBL5705901, “Exploiting selective BCL-2 family inhibitors to dissect cell survival dependencies and define improved strategies for cancer therapy” (Sci Transl Med, 2015).
Calls of active or inactive are those of the source. No cut-off for these calls is given here.

Key:
MOLT-4 = assay: Induction of apoptosis in human MOLT-4 cells assessed as cytochrome C release from mitochondria upto 500 nM incubated for 4 hrs by immunoblot analysis; type: functional, cell-based
Procedure, shortened: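 Molt-4 cells were treated for 4 h with increasing concentrations. Cytochrome c in the mitochondrial and cytosolic fractions was determined by immunoblotting.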

NCI-H196 = assay: Synergistic antiproliferative activity against 5 times passaged human NCI-H1963 cells xenografted in mouse assessed as reduction in tumor volume at 25 mg/kg, po co-administered with venetoclax twice a day for 14 days; type: functional, organism-based; details: time 14.0 day
NCI-H1650 [1] = assay: Antitumor activity against human NCI-H1650 cells xenografted in SCID-bg mouse assessed as maximum tumor growth inhibition at 25 mg/kg, po administered daily for 14 days relative to control; type: functional; details: NCI-H1650, 336 h, time 14 day, read-out: TGI
Procedure, shortened: (§1)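 NCI-H1650 NSCLC xenografts, ten mice per group. Arms: vehicle; docetaxel iv once at 7.5 mg/kg; oral agent daily for 14 days at 25 mg/kg; and the two combined. TGImax = 100(1 − Tv/Cv) from mean volumes. TGD = 100(T/C − 1) from median times to reach 1 cm3.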

NCI-H1650 [2] = assay: Antitumor activity against human NCI-H1650 cells xenografted in SCID-bg mouse assessed as tumor growth delay at 25 mg/kg, po administered daily for 14 days relative to control; type: functional; details: time 14 day; procedure, shortened: as §1
[3] = Toxicity in po dosed SCID-bg mouse assessed as body weight loss in presence of docetaxel relative to control; type: organism-based; details: in vivo
[4] = Toxicity in po dosed SCID-bg mouse assessed as tolerance; type: organism-based; details: in vivo
EBC-1 = assay: Antitumor activity against human EBC-1 cells xenografted in po dosed SCID-bg mouse assessed as tumor growth delay relative to control; type: functional
[5] = Toxicity in Sprague-Dawley rat assessed as inhibition of granulopoiesis by measuring reduction in neutrophil count at 7 mg/kg, po administered daily for 5 days measured on day 6 in presence of docetaxel by microscopic analysis relative to control; type: organism-based; details: in vivo, 144 h, time 6 day
Procedure, shortened: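 Male Sprague-Dawley rats, n = 10 per group: docetaxel 5 mg/kg i.v. once, or oral inhibitor daily for 5 days (30, 50 or 7 mg/kg depending on agent), alone or combined with docetaxel, against vehicles. Total neutrophil and platelet counts in blood collected on day 6; Tukey-Kramer test versus vehicle.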

MDA-MB-231 = assay: Synergistic antiproliferative activity against LC3 positive human MDA-MB-231 cells assessed as reduction in cell viability by measuring bliss sum score incubated for 72 hrs in presence of docetaxel by CellTiter-Glo cell vaibility assay; type: functional
HCC1569 = assay: Synergistic antiproliferative activity against human HCC1569 cells assessed as reduction in cell viability by measuring bliss sum score incubated for 72 hrs in presence of docetaxel by CellTiter-Glo cell vaibility assay; type: functional
MDA-MB-361 = assay: Synergistic antiproliferative activity against human MDA-MB-361 cells assessed as reduction in cell viability by measuring bliss sum score incubated for 72 hrs in presence of docetaxel by CellTiter-Glo cell vaibility assay; type: functional
Hs-578T = assay: Synergistic antiproliferative activity against human Hs-578T cells assessed as reduction in cell viability by measuring bliss sum score incubated for 72 hrs in presence of docetaxel by CellTiter-Glo cell vaibility assay; type: functional
ZR-75-30 = assay: Antagonistic antiproliferative activity against human ZR-75-30 cells assessed as reduction in cell viability by measuring bliss sum score incubated for 72 hrs in presence of docetaxel by CellTiter-Glo cell vaibility assay; type: functional
MDA-MB-468 = assay: Induction of apoptosis in human MDA-MB-468 cells assessed as increase in caspase cleavage incubated for 48 hrs in presence of docetaxel by immunoblot analysis; type: functional, cell-based
[6] = Inhibition of granulocyte colony formation in human bone marrow cells at 0.1 to 20 uM incubated for 14 to 16 days in presence of docetaxel by light microscopic analysis; type: toxicity, cell-based; details: bone marrow cell, dose lower 0.1 µM, time lower 14 day, dose upper 20 µM, time upper 16 day
Procedure, shortened: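 Human bone marrow granulocyte colony-forming assay in semisolid medium, increasing inhibitor concentrations ± 5 nM docetaxel; colonies counted by light microscopy after 14 days; triplicate means with SD; combinations compared with docetaxel alone by Student's t test.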

## Cc1c(-c2ccc(N3CCc4cccc(C(=O)Nc5nc6ccccc6s5)c4C3)nc2C(=O)O)cnn1CC12CC3CC(CC(C3)C1)C2
MOLT-4
  Activity: Active
NCI-H196
  Activity: Active
NCI-H1650 [1]
  inhibition in vivo at 25 mg/kg: 48%
NCI-H1650 [2]
  Activity: 33%
[3]
  Activity: < 9%
[4]
  Activity: Non-Toxic
EBC-1
  Activity: 22%
[5]
  Activity: Toxic

## CN(C)CC#Cc1ccc(OCCCc2sc(N3CCc4cccc(C(=O)Nc5nc6ccccc6s5)c4C3)nc2C(=O)O)c(F)c1 [A-1155463]
MDA-MB-231
  Activity_index: 305
HCC1569
  Activity_index: 185
MDA-MB-361
  Activity_index: 110
Hs-578T
  Activity_index: 62
ZR-75-30
  Activity_index: -265

## CC1(C)CCC(c2ccc(Cl)cc2)=C(CN2CCN(c3ccc(C(=O)NS(=O)(=O)c4ccc(N[C@H](CCN5CCOCC5)CSc5ccccc5)c(S(=O)(=O)C(F)(F)F)c4)cc3)CC2)C1 [NAVITOCLAX]
MDA-MB-468
  Activity: Active
[6]
  Activity: Toxic
